Data reported in ChEMBL document CHEMBL1126751, “Studies on quinazolines. 5. 2,3-dihydroimidazo[1,2-c]quinazoline derivatives: a novel class of potent and selective alpha 1-adrenoceptor antagonists and antihypertensive agents” (J Med Chem, 1993).
The source made the active and inactive calls. No cut-off for these calls is given here.

Experiments:
[1] = target: T1, Adrenergic receptor alpha-1 (Rattus norvegicus, UniProt P15823+P23944+P43140); experiment: Binding affinity against alpha-1 adrenergic receptor by measuring displacement of [3H]prazosin from rat brain cortex membranes (in vitro).; assay type: cell membranes, Membrane
T1 sequence (P15823 whole entry): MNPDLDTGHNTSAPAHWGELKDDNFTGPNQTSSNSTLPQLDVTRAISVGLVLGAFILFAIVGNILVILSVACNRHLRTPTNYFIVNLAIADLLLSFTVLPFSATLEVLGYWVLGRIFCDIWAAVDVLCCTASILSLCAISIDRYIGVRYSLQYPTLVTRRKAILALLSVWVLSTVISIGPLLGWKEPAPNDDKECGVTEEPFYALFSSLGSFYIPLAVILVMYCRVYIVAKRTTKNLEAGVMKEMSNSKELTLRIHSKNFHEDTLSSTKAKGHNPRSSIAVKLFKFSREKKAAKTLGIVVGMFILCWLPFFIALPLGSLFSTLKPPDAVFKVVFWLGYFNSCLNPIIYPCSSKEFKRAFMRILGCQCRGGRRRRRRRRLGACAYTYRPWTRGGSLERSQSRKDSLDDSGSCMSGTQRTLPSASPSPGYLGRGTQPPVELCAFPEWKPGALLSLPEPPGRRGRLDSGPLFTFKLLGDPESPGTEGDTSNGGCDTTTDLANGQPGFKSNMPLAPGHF
T1 sequence (P23944 whole entry): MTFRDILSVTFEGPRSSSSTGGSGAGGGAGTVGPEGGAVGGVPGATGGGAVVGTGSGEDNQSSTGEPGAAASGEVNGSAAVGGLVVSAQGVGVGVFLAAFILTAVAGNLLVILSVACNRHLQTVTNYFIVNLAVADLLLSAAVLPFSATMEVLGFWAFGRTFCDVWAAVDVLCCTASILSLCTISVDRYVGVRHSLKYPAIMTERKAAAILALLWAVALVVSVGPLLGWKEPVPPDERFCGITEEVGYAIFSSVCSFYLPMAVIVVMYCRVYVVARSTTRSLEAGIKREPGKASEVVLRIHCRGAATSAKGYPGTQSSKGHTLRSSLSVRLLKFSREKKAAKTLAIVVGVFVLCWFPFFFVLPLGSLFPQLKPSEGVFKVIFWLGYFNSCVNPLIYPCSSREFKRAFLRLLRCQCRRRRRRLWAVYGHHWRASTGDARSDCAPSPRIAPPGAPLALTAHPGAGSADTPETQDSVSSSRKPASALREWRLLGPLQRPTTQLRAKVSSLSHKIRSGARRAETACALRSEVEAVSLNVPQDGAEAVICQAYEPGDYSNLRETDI
T1 sequence (P43140 whole entry): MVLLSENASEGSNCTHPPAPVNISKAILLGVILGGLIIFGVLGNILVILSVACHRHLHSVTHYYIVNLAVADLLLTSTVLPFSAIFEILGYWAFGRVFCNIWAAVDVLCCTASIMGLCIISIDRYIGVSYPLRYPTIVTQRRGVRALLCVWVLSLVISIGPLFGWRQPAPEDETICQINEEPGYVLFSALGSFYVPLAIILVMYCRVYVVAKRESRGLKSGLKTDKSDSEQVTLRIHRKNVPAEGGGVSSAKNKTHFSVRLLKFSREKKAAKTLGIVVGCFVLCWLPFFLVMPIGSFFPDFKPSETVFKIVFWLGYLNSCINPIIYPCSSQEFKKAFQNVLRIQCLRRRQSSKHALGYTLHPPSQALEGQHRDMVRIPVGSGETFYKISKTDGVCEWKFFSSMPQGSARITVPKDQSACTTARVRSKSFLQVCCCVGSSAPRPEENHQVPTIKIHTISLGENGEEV

[2] = test system: Rattus norvegicus; experiment: Blood pressure lowering activity in spontaneously hypertensive rats (SHR) after 1 hour of administration (iv) of dose of 0.5 mg/kg; Did not last more than 1/2 hr […]; assay type: functional, organism-based; parameters: dose 0.5 mg/kg
[3] = target: T2, Adrenergic receptor alpha-2 (Rattus norvegicus, UniProt P22086+P19328+P22909); experiment: Binding affinity against alpha-2 adrenergic receptor by measuring displacement of [3H]clonidine from rat brain cortex membranes (in vitro).; assay type: cell membranes, Membrane
T2 sequence (P22086 whole entry): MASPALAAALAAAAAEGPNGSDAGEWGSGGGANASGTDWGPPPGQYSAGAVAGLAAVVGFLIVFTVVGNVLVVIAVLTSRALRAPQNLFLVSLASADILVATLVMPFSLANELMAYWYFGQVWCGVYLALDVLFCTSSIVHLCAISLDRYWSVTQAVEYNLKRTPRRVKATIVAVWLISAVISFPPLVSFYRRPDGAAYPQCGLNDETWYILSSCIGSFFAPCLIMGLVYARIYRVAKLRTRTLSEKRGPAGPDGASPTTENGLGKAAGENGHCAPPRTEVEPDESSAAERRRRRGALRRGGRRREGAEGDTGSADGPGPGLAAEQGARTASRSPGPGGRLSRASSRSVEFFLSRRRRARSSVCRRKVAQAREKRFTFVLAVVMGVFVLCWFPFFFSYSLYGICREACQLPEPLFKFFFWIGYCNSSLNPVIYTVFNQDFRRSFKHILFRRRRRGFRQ
T2 sequence (P19328 whole entry): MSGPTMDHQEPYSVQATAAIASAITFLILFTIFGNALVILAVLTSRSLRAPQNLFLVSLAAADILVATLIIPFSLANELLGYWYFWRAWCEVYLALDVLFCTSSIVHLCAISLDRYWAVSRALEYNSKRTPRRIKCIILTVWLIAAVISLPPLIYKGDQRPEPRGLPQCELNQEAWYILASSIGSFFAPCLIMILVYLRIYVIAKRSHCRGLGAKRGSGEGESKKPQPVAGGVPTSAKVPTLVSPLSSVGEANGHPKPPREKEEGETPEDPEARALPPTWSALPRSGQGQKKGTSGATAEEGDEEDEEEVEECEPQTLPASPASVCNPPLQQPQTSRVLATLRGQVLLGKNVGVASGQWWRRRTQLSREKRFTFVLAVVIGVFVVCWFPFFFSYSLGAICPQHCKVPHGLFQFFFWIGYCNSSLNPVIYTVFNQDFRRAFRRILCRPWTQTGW
T2 sequence (P22909 whole entry): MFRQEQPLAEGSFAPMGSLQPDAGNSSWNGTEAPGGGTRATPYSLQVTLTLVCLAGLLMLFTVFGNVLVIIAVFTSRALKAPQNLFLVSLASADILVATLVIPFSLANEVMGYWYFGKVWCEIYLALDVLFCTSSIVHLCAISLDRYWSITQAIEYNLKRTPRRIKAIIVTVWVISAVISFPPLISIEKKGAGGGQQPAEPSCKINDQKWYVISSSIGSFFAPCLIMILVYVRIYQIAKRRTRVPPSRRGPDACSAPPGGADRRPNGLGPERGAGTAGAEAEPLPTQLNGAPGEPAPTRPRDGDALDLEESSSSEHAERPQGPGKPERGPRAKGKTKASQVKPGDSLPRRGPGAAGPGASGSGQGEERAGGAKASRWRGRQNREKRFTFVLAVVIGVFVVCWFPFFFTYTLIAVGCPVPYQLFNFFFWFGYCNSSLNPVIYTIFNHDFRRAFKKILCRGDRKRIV

[4] = test system: Rattus norvegicus; experiment: Blood pressure lowering activity in spontaneously hypertensive rats (SHR) after 6 hours of administration (iv) of dose of 0.5 mg/kg; Did not last more than 1/2 hr […]; assay type: functional, organism-based; parameters: dose 0.5 mg/kg
[5] = test system: Rattus norvegicus; experiment: Blood pressure lowering activity in spontaneously hypertensive rats (SHR) after 1 hour of administration (iv) of dose of 4.0 mg/kg; Did not last more than 1/2 hr […]; assay type: functional, organism-based; parameters: dose 4 mg/kg
[6] = test system: Rattus norvegicus; experiment: Blood pressure lowering activity in spontaneously hypertensive rats (SHR) after 6 hour of administration (iv) of dose of 4.0 mg/kg; Did not last more than 1/2 hr […]; assay type: functional, organism-based; parameters: dose 4 mg/kg
[7] = test system: Rattus norvegicus; experiment: Blood pressure lowering activity in spontaneously hypertensive rats (SHR) after 1 hour of administration (iv) of dose of 0.5 mg/kg […]; assay type: functional
[8] = test system: Rattus norvegicus; experiment: Blood pressure lowering activity in spontaneously hypertensive rats (SHR) after 6 hours of administration (iv) of dose of 2.0 mg/kg […]; assay type: functional
[9] = test system: Rattus norvegicus; experiment: Blood pressure lowering activity in spontaneously hypertensive rats (SHR) after 6 hours of administration (iv) of dose of 0.5 mg/kg […]; assay type: functional
[10] = test system: Rattus norvegicus; experiment: Blood pressure lowering activity in spontaneously hypertensive rats (SHR) after 1 hour of administration (iv) of dose of 2.0 mg/kg […]; assay type: functional
[11] = test system: Rattus norvegicus; experiment: Blood pressure lowering activity in spontaneously hypertensive rats (SHR) after 1 hour of administration (iv) of dose of 0.5 mg/kg; assay type: functional
[12] = test system: Rattus norvegicus; experiment: Blood pressure lowering activity in spontaneously hypertensive rats (SHR) after 6 hours of administration (iv) of dose of 0.5 mg/kg; assay type: functional
[13] = target: T1, Adrenergic receptor alpha-1; experiment: Alpha-1 antagonistic activity against phenylephrine in rat aorta; assay type: functional, tissue-based
[14] = test system: Rattus norvegicus; experiment: Blood pressure lowering in spontaneously hypertensive rats (SHR) after 1 hour of administration (iv) of dose of 4.0 mg/kg […]; assay type: functional
[15] = test system: Rattus norvegicus; experiment: Blood pressure lowering activity in spontaneously hypertensive rats (SHR) after 1 hour of administration (iv) of dose of 1.0 mg/kg; assay type: functional
[16] = test system: Rattus norvegicus; experiment: Blood pressure lowering activity in spontaneously hypertensive rats (SHR) after 6 hours of administration (iv) of dose of 0.25 mg/kg; assay type: functional
Summary of the method: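 Anesthetized spontaneously hypertensive rats of either sex, 250–300 g (pentobarbital sodium 40–50 mg/kg ip). Compound given iv via cannulated femoral vein. Arterial pressure recorded via right femoral artery cannula with pressure transducer, body temperature held at 37.5 °C. Value is maximum change in mean blood pressure (mmHg) at the time point. Groups of four to six animals.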

[17] = test system: Rattus norvegicus; experiment: Inhibitory concentration against phenylephrine in conscious spontaneously […] rats (SHR); assay type: functional, organism-based
[18] = test system: Rattus norvegicus; experiment: Inhibitory concentration against 5-HT in conscious spontaneously […] rats (SHR); assay type: functional, organism-based
[19] = test system: Rattus norvegicus; experiment: Blood pressure lowering activity in spontaneously hypertensive rats (SHR) after 6 hours of administration (iv) of dose of 1.0 mg/kg; assay type: functional
[20] = target: T1, Adrenergic receptor alpha-1; experiment: Alpha-1-antagonistic activity against phenylephrine in rat aorta; assay type: functional, tissue-based
[21] = test system: Rattus norvegicus; experiment: Blood pressure lowering activity in spontaneously hypertensive rats (SHR) after 6 hours of administration (iv) of dose of 1.0 mg/kg […]; assay type: functional
[22] = test system: Rattus norvegicus; experiment: Blood pressure lowering activity in spontaneously hypertensive rats (SHR) after 1 hour of administration (iv) of dose of 1.0 mg/kg […]; assay type: functional

With `COc1ccccc1N1CCN(CC2CN=C3c4ccccc4NC(=O)N32)CC1` (stereo not drawn) the Ki [1] was 0.21 nM, the MBP [2] was “inactive” and the Ki [3] was 0.593 µM. The MBP [4] was “inactive”.

`O=C1Nc2ccccc2C2=NC(CN3CCN(Cc4ccc5c(c4)OCO5)CC3)CN12` (stereo not drawn) was tested, and the Ki [1] was over 100 nM, the MBP [5] was “inactive” and the MBP [6] was “inactive”.

`CN1C(=O)N2C(=NCC2CN2CCN(c3ccccc3Cl)CC2)c2ccccc21` (stereo not drawn) gave a Ki [1] of 0.068 nM, an MBP [7] of -8.3 mmHg and an MBP [8] of -14 mmHg. It also gave an MBP [9] of -5.9 mmHg, a Ki [3] of 0.81 µM and an MBP [10] of -24 mmHg.

Molecule `COc1ccccc1N1CCN(CC2CN3C(=O)Nc4ccccc4C3=N2)CC1` (stereo not drawn) has a Ki [1] of 1.3 nM, an MBP [11] of -20 mmHg and an MBP [12] of -18.8 mmHg. The Ki [3] was 3.45 µM.

Molecule `COc1ccccc1N1CCN(CCn2c(=O)[nH]c3ccccc3c2=O)CC1` has a Ki [1] of 0.25 nM, a pA2 [13] of 9.63 and an MBP [7] of -33.9 mmHg. It also gave an MBP [9] of -31.7 mmHg and a Ki [3] of 1.599 µM.

Molecule `O=C1Nc2ccccc2C2=NC(CN3CCN(Cc4ccccc4)CC3)CN12` (stereo not drawn) has a Ki [1] of 850 nM, an MBP [14] of -43.7 mmHg and a Ki [3] of over 10 µM.

In the case of `O=C1Nc2ccccc2C2=NC(CN3CCN(c4ccccc4)CC3)CN12` (stereo not drawn), the Ki [1] is reported as 2.01 nM, the MBP [15] is reported as -57.5 mmHg and the MBP [16] is reported as -8.75 mmHg. For the same molecule, the MBP [11] was -49.3 mmHg, the MBP [12] was -32.5 mmHg and the IC50 [17] was 0.44 nM. It also gave a Ki [3] of 3.86 µM, an IC50 [18] of 0.36 nM and an MBP [19] of -44.5 mmHg. For the same molecule, the pA2 [20] was 9.82.

In the case of `O=C(c1ccc(F)cc1)C1CCN(CCn2c(=O)[nH]c3ccccc3c2=O)CC1` [KETANSERIN], the IC50 [17] is reported as 5.73 nM and the IC50 [18] is reported as 27.8 nM.

In the case of `COc1ccc(N2CCN(CC3CN4C(=O)Nc5ccccc5C4=N3)CC2)cc1` (stereo not drawn), the Ki [1] is reported as over 100 nM, the MBP [5] is reported as “inactive” and the MBP [6] is reported as “inactive”.

In the case of `CN1C(=O)N2CC(CN3CCN(c4ccccc4)CC3)N=C2c2ccccc21` (stereo not drawn), the Ki [1] is reported as 10.5 nM, the MBP [2] is reported as “inactive” and the Ki [3] is reported as 3.334 µM. The MBP [4] was “inactive”.

With `O=C1Nc2ccccc2C2=NC(CN3CCN(c4ccccc4Cl)CC3)CN12` (stereo not drawn) the Ki [1] was 1.1 nM, the MBP [15] was -40.7 mmHg and the MBP [11] was -25.5 mmHg. It also gave an MBP [12] of -5.7 mmHg, a Ki [3] of 3.166 µM and an MBP [19] of -12.6 mmHg.

For `CN1C(=O)N2C(=NCC2CN2CCN(c3ccccc3)CC2)c2ccccc21` (stereo not drawn), the Ki [1] was 15 nM, the MBP [21] was -20 mmHg and the MBP [22] was -23.3 mmHg.
